From ChEMBL document CHEMBL1143201 (Bioorg Med Chem, 2008) come the findings set out here.

pIC50: −log10 of the molar value. The source made the active and inactive calls. The rule behind the calls is not given here.

What all share (type): cell-based
The target in assay [1] is T1, Muscarinic acetylcholine receptor M1 (Homo sapiens) (UniProt P11229).
T1 sequence (whole entry): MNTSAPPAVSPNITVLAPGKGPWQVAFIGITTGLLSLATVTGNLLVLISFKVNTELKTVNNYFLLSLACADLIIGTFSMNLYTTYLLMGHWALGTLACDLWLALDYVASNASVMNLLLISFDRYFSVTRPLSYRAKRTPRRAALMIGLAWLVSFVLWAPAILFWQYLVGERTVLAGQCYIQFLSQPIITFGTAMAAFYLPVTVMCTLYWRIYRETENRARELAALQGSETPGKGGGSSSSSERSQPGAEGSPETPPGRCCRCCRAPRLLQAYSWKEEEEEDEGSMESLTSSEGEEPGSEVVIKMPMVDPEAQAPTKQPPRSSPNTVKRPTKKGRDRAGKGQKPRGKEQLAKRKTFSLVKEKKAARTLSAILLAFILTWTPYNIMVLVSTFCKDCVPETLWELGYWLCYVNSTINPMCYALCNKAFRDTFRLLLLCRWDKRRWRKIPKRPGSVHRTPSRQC
The experiment in a line: (§1) Displacement of [3H]NMS from human muscarinic M1 receptor expressed in CHO cells by wash-resistant binding method. A digest of the protocol:
(§2)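 Human M1-transfected CHO cells in Hepes buffer were preincubated with test ligand. Each wash was a ~50-volume buffer dilution and centrifugation, done three times in all. Washed cells were resuspended, given [3H]NMS, and incubated 1 h at 37 °C. Bound radioactivity was then taken by filtration and scintillation counting; pIC50 derived.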
For orientation: Displacement assays read how much labelled ligand stays bound in the presence of the test substance.

The target of assay [2] is T2, Muscarinic acetylcholine receptor M1 (Homo sapiens, UniProt P11229).
T2 sequence (P11229 whole entry): T1 sequence (whole entry)
The experiment in a line: Displacement of [3H]NMS from human muscarinic M1 receptor expressed in CHO cells in continuous presence of radioligand. The method, boiled down:
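CHO cells stably expressing human M1 receptor, grown in DMEM with 10% bovine calf serum and geneticin, trypsinized 4 days after subculture and washed into Hepes buffer. Cells incubated 1 h at 37 °C with 0.14–0.20 nM [3H]NMS plus increasing analog concentrations. Atropine defined nonspecific binding. Ended by rapid GF/B filtration and ice-cold saline washes, then scintillation counting; pIC50 reported.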

Assay [3] has as its target T2, Muscarinic acetylcholine receptor M1. Described as §1. A digest of the protocol:
as §2

Assay [4] shares this target. As to the kind of experiment: Displacement of [3H]NMS from human muscarinic M1 receptor expressed in CHO cells at pH 8 by wash-resistant binding method. A digest of the protocol: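 Human M1-transfected CHO cells preincubated with increasing analog concentrations in pH 8.0 buffer. Each wash is ~50 vol buffer dilution then centrifugation, done three times in total. Pellet resuspended in buffer with [3H]NMS for 1 h at 37 °C. Bound radioactivity collected by rapid filtration and scintillation counting. Result expressed as pIC50 of residual inhibition.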

The target is the same in assay [5]. The experiment in a line: Displacement of [3H]NMS from human muscarinic M1 receptor expressed in CHO cells at pH 8 in continuous presence of radioligand. A digest of the protocol: (§3)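 CHO cells stably transfected with human M1 gene, grown in DMEM with 10% bovine calf serum and geneticin, harvested by mild trypsinization 4 days after subculture, washed in Hepes medium. Buffer acidified to pH 6.0 or set to pH 8.0. Cells incubated 1 h at 37 °C with 0.14–0.20 nM [3H]NMS plus increasing analog concentrations. Nonspecific binding defined with 10 µM atropine. Filtration, saline washes, scintillation counting; pIC50 derived.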

The target is the same in assay [6]. As to the kind of experiment: Displacement of [3H]NMS from human muscarinic M1 receptor expressed in CHO cells at pH 6 in continuous presence of radioligand. A digest of the protocol:
as §3

The target is the same in assay [7]. The experiment in a line: (§4) Displacement of [3H]NMS from human muscarinic M1 receptor expressed in CHO cells at pH 6 by wash-resistant binding method. A digest of the protocol: (§5)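 Washout paradigm run in binding buffer acidified to pH 6.0, on CHO cells stably carrying human M1 receptor. After ligand preincubation, cells went through three rounds of ~50-volume dilution plus centrifugation, then resuspension with [3H]NMS for 1 h at 37 °C. Residual bound label was measured by filtration and scintillation counting; pIC50 derived.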

Assay [8] deals with T1, Muscarinic acetylcholine receptor M1 (Homo sapiens). The description is as §4. The method, boiled down:
as §5

The term pIC50 denotes −log10 of the IC50, conventionally taken in molar units.

As for `CCOc1nsnc1C1=CCCN(C)C1`, the outcome in assay [1] was inactive. Moreover, the pIC50 in assay [2] is 6.85.
The matching figures for `CCOC(=O)CCCCOc1nsnc1C1=CCCN(C)C1`: “inactive” and 7.23.
For `CN1CCC=C(c2nsnc2OCC(=O)O)C1` the same measures were “inactive” and 6.21.
As for `CN1CCC=C(c2nsnc2OCCO)C1`, the result in assay [1] was inactive. Also, the pIC50 in assay [2] is 5.97.
Turning to `CN1CCC=C(c2nsnc2OCCCCCCN)C1`, the pIC50 in assay [3] was 5.40; in assay [2], 6.19.
For `CN1CCC=C(c2nsnc2OCC#Cc2ccccc2)C1` the same measures were 5.67 and 7.43.
Turning to `CN1CCC=C(c2nsnc2OCCCCn2cccc2)C1`, the pIC50 in assay [3] was 4.54; in assay [4], 4.92; in assay [5], 6.66; in assay [6], 6.39; in assay [2] it was 6.56; in assay [7] it was 4.40.
With `CN1CCC=C(c2nsnc2OCCCN)C1`, the pIC50 was 4.83 in assay [3] and 6.79 in assay [2].
Take `CNCCCCOc1nsnc1C1=CCCN(C)C1`: in assay [1], the outcome was inactive. In addition, the pIC50 in assay [2] was 5.15.
For `CN1CCC=C(c2nsnc2OCCCO)C1` the same measures were “inactive” and 5.42.
For `CCCOc1nsnc1C1=CCCN(C)C1` the same measures were “inactive” and 7.28.
The matching figures for `CN1CCC=C(c2nsnc2OCCCCN)C1`: “inactive” and 4.11.
As to `CN1CCC=C(c2nsnc2OCCCCCN)C1`, the negative-log IC50 (pIC50) in assay [3] was 4.35; in assay [2], 5.72.
As for `CN1CCC=C(c2nsnc2OCCCCn2ccnc2)C1`, the pIC50 is 4.28 in assay [3]; 4.27 in assay [4]; 6.06 in assay [5]; 5.64 in assay [6]; 6.06 in assay [2]. The outcome in assay [8] was inactive.
In the case of `CN1CCC=C(c2nsnc2OCCCCO)C1`, the result in assay [1] was inactive. Further, the pIC50 in assay [2] is 6.51.
As to `CN1CCC=C(c2nsnc2OCCN)C1`, the results for the pIC50 in assay [3] and in assay [2] were 3.96 and 6.00, respectively.
